Data reported in ChEMBL document CHEMBL1137684, “Examination of growth inhibitory properties of synthetic chalcones for which antibacterial activity was predicted” (2009).
Converted amounts (≈) assume the structure as drawn. The source made the active and inactive calls. How the calls were made is not given here.

Tests used:
[1] = system: Escherichia coli; experiment: Antibacterial activity against Escherichia coli WF+; format: functional, organism-based
[2] = system: Staphylococcus aureus; experiment: Antibacterial activity against Staphylococcus aureus Rosenbach 209 after 48 hrs by agar well diffusion method; format: functional
Outline: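 Agar-well diffusion on meat-peptone agar. Read-out was the diameter of the inhibition zone, with ≥15 mm taken as active. Pure solvent served as the control.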

[3] = system: Staphylococcus aureus; experiment: Antibacterial activity against Staphylococcus aureus Rosenbach 209 after 24 hrs by serial dilution method; format: functional; details: Rosenbach 209, 24 h
Outline: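 Serial dilution of each chalcone in meat-peptone broth in tubes. Each tube was inoculated with bacterial suspension at 10⁵ cells/ml and incubated at 37 °C for 24 h. MIC was the lowest dilution with no visible growth compared with inoculated drug-free broth.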

Compound | Activity [1] | diameter of the inhibition zone (DIZ) [2] [mm] | MIC [3] [µg/mL]
O=C(/C=C/c1ccc(Cl)cc1)c1ccccc1 [4-CHLORO CHALCONE] | inactive | 0 | 500 (≈ 2060 µM)
O=C(/C=C/c1ccccc1O)c1ccc(Cl)cc1 | inactive | 20 | 125 (≈ 483 µM)
COc1ccc(/C=C/C(=O)c2ccccc2)cc1 [4-METHOXY CHALCONE] | inactive | 0 | 500 (≈ 2100 µM)
O=C(/C=C/c1ccccc1)c1ccc(Cl)cc1 | inactive | 0 | 500 (≈ 2060 µM)
COc1cc(/C=C/C(=O)/C=C/c2cc(OC)c(OC)c(OC)c2)cc(OC)c1OC | inactive | 0 | 250 (≈ 603 µM)
COc1cc(C(=O)/C=C/c2ccc(C)cc2)cc(OC)c1OC | inactive | 0 | 500 (≈ 1600 µM)
COc1cc(/C=C/C(=O)c2cc(OC)c(OC)c(OC)c2)ccc1O | inactive | 0 | 500 (≈ 1450 µM)
COc1cc(C(=O)/C=C/C=C/c2ccccc2)cc(OC)c1OC | inactive | 19 | 500 (≈ 1540 µM)
O=C(/C=C/c1ccc([N+](=O)[O-])cc1)c1ccccc1 | inactive | 17 | 250 (≈ 987 µM)
N#Cc1ccc(/C=C/C(=O)c2ccccc2)cc1 | inactive | 16 | 500 (≈ 2140 µM)
O=C(/C=C/c1ccc(O)c(O)c1)c1ccccc1 | inactive | 21 | 125 (≈ 520 µM)
COc1cc(C(=O)/C=C/c2ccc(C#N)cc2)cc(OC)c1OC | inactive | 0 | 62.5 (≈ 193 µM)
COc1ccc(/C=C/C(=O)c2ccc(Cl)cc2)cc1O | inactive | 0 | 62.5 (≈ 216 µM)
O=C(/C=C/c1cccc(O)c1)c1ccccc1 [3-HYDROXY CHALCONE] | inactive | 20 | 250 (≈ 1110 µM)
O=C(/C=C/c1cc([N+](=O)[O-])ccc1O)c1ccc(Cl)cc1 | inactive | 0 | 500 (≈ 1650 µM)
O=C(/C=C/c1ccc(O)c(O)c1)c1ccc(Cl)cc1 | inactive | 19 | 125 (≈ 455 µM)
O=C(/C=C/C=C/c1ccccc1)c1ccc(Cl)cc1 | inactive | 0 | 500 (≈ 1860 µM)
O=C(/C=C/c1ccc(Cl)cc1)/C=C/c1ccc(Cl)cc1 | inactive | 0 | 250 (≈ 825 µM)
COc1cc(C(=O)/C=C/c2ccc(N(C)C)cc2)cc(OC)c1OC | inactive | 0 | 500 (≈ 1460 µM)
O=C(/C=C/c1ccccc1)c1ccccc1 [CHALCONE] | inactive | 29 | 125 (≈ 600 µM)
CC(=O)Nc1ccc(/C=C/C(=O)c2ccc(Cl)cc2)cc1 | inactive | 0 | 500 (≈ 1670 µM)
Cc1ccc(/C=C/C(=O)c2ccc(Cl)cc2)cc1 | inactive | 0 | 500 (≈ 1950 µM)
COc1ccc(/C=C/C(=O)c2ccccc2)cc1O | inactive | 0 | 250 (≈ 983 µM)
COc1cccc(/C=C/C(=O)c2ccccc2)c1O | inactive | 19 | 125 (≈ 492 µM)
O=C(/C=C/c1ccc(Cl)cc1)c1ccc(Cl)cc1 [4',4-DICHLOROCHALCONE] | inactive | 0 | 500 (≈ 1800 µM)

Compound | Activity [1] | diameter of the inhibition zone (DIZ) [2] [mm] | MIC [3] [µg/mL]
O=C(/C=C/C=C/c1ccccc1)c1ccccc1 | inactive | 0 | 500 (≈ 2130 µM)
O=C(/C=C/c1ccc([N+](=O)[O-])cc1)c1ccc(Cl)cc1 | inactive | 17 | 250 (≈ 869 µM)
COc1cccc(/C=C/C(=O)c2ccc(Cl)cc2)c1O | inactive | 0 | 250 (≈ 866 µM)
O=C(/C=C/c1ccc(O)cc1)c1ccccc1 [4-HYDROXYCHALCONE] | inactive | 19 | 125 (≈ 557 µM)
COc1cc(C(=O)/C=C/c2ccccc2O)cc(OC)c1OC | inactive | 0 | 500 (≈ 1590 µM)
COc1ccc(/C=C/C(=O)c2cc(OC)c(OC)c(OC)c2)cc1 | inactive | 0 | 500 (≈ 1520 µM)
COc1cc(C(=O)/C=C/c2ccc(O)cc2)cc(OC)c1OC | inactive | 0 | 500 (≈ 1590 µM)
O=C(/C=C/C=C/c1ccccc1)/C=C/C=C/c1ccccc1 | inactive | 0 | 500 (≈ 1750 µM)
O=C(/C=C/c1ccc(O)cc1)c1ccc(Cl)cc1 | inactive | 31 | 125 (≈ 483 µM)
Cc1ccc(/C=C/C(=O)c2ccccc2)cc1 | inactive | 0 | 500 (≈ 2250 µM)
COc1ccc(/C=C/C(=O)c2cc(OC)c(OC)c(OC)c2)cc1O | inactive | 0 | 500 (≈ 1450 µM)
CC(=O)Nc1ccc(/C=C/C(=O)c2ccccc2)cc1 | inactive | 0 | 500 (≈ 1880 µM)
COc1cc(/C=C/C(=O)c2ccc(Cl)cc2)cc(OC)c1O | inactive | 19 | 500 (≈ 1570 µM)
N#Cc1ccc(/C=C/C(=O)c2ccc(Cl)cc2)cc1 | inactive | 21 | 250 (≈ 934 µM)
COc1cc(C(=O)/C=C/c2ccc(Cl)cc2)cc(OC)c1OC | inactive | 0 | 62.5 (≈ 188 µM)
CN(C)c1ccc(/C=C/C(=O)c2ccc(Cl)cc2)cc1 | inactive | 0 | 500 (≈ 1750 µM)
COc1cc(/C=C/C(=O)c2ccccc2)ccc1O | inactive | 0 | 500 (≈ 1970 µM)
COc1cc(C(=O)/C=C/c2ccc([N+](=O)[O-])cc2)cc(OC)c1OC | inactive | 0 | 62.5 (≈ 182 µM)
COc1cc(/C=C/C(=O)c2ccc(Cl)cc2)ccc1O | inactive | 21 | 250 (≈ 866 µM)
COc1cc(C(=O)/C=C/c2ccccc2)cc(OC)c1OC | inactive | 0 | 250 (≈ 838 µM)
COc1cc(C(=O)/C=C/c2ccc(NC(C)=O)cc2)cc(OC)c1OC | inactive | 0 | 500 (≈ 1410 µM)
COc1ccc(/C=C/C(=O)c2ccc(Cl)cc2)cc1 | inactive | 0 | 500 (≈ 1830 µM)
O=C(/C=C/c1ccccc1O)c1ccccc1 | inactive | 22 | 62.5 (≈ 279 µM)
CN(C)c1ccc(/C=C/C(=O)c2ccccc2)cc1 | inactive | 0 | 500 (≈ 1990 µM)
COc1cc(C(=O)/C=C/c2cccc(O)c2)cc(OC)c1OC | inactive | 0 | 500 (≈ 1590 µM)
